Measurements: ChEMBL document CHEMBL1124947, “Cationic antiprotozoal drugs. Trypanocidal activity of 2-(4'-formylphenyl)imidazo[1,2-a]pyridinium guanylhydrazones and related derivatives of quaternary heteroaromatic compounds” (J Med Chem, 1990)

How the values were obtained:
Assay type in all cases: functional
Mus musculus [1] = assay: Trypanocidal Activity at I.C.E. value 0.24 when administered perorally.
Mus musculus [2] = assay: Trypanocidal Activity at I.C.E. value 0.75 when administered subcutaneously.
Outline: (§1)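 Mice, in groups of five per dose, were given a standard inoculum of blood-stage T. rhodesiense that is lethal to all untreated controls, then dosed subcutaneously. Usually 11 dose levels were used (2^n × 0.42 mg/kg).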

Mus musculus [3] = assay: Trypanocidal Activity at I.C.E. value 0.72 when administered subcutaneously.; outline: as §1
Mus musculus [4] = assay: Trypanocidal Activity at I.C.E. value 0.56 when administered subcutaneously.; outline: as §1
[5] = system: Trypanosoma brucei rhodesiense; assay: In Vitro measurement of inhibition of thymidine uptake in cell culture of Trypanosoma rhodesiense; conditions: read-out: ID50 (the source's name)
Outline: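 Parasites harvested from infected rats and incubated 3 h across a drug concentration series, usually 0.1–100 µg/mL. Incorporation of radiolabeled thymidine measured. ID50 is the concentration (µg/mL) producing 50% inhibition.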

[6] = system: Trypanosoma brucei rhodesiense; assay: In Vitro measurement of inhibition of leucine uptake in cell culture of Trypanosoma rhodesiense; conditions: read-out: ID50 (the source's name)
Outline: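 Trypanosomes harvested from infected rats, cultured 3 h with several concentrations of drug, usually 0.1–100 µg/mL. Radiolabeled L-leucine uptake measured. ID50 is the concentration in µg/mL giving 50% inhibition of incorporation.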

Mus musculus [7] = assay: Trypanocidal Activity at I.C.E. value 0.52 when administered subcutaneously.
Outline: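 Blood-stage T. rhodesiense infection came from a standard inoculum lethal to all untreated mice. Drug was given by subcutaneous injection to groups of five mice. Survival beyond 30 days counted as cure. […] Sub-curative doses scored 0, and data were normalized at each dose.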

Mus musculus [8] = assay: Trypanocidal Activity at I.C.E. value 0.60 when administered perorally.
Mus musculus [9] = assay: Trypanocidal Activity at I.C.E. value 0.27 when administered perorally.
Mus musculus [10] = assay: Trypanocidal Activity at I.C.E. value 0.92 when administered subcutaneously.; outline: as §1

Br.Cc1cccc2n1cc(COc1ccc(/C=N/NC(=N)N3CCCC3)cc1)[n+]2C.[Br-]
CD50 (Mus musculus [1]): 53 mg/kg
CD50 (Mus musculus [2]): 0.4 mg/kg

Br.C[n+]1c(/C=C/c2ccc(/C=N/NC(=N)NO)cc2)cn2ccccc21.[Br-]
CD50 (Mus musculus [3]): 0.2 mg/kg

CN(C)C(=N)N/N=C/c1ccc(-c2cn3ccsc3[n+]2C)cc1.I.[I-]
CD50 (Mus musculus [4]): 0.2 mg/kg
IC50 [5]: 1 µg/mL
IC50 [6]: 1 µg/mL

CNC(=N)N/N=C/c1ccc(-c2cn3ccsc3[n+]2C)cc1.I.[I-]
CD50 (Mus musculus [7]): 0.4 mg/kg
IC50 [5]: 1.5 µg/mL
IC50 [6]: 1.2 µg/mL
CD50 (Mus musculus [8]): 6.6 mg/kg

Br.CCCSc1ccc2n(c1)cc(-c1ccc(/C=N/NC(=N)N)cc1)[n+]2C.[Br-]
CD50 (Mus musculus [9]): 26 mg/kg
CD50 (Mus musculus [10]): 0.2 mg/kg
